Measurements from ChEMBL document CHEMBL3588770, “Novel spirohydantoin derivative as a potent multireceptor-active antipsychotic and antidepressant agent” (Bioorg Med Chem, 2015).
Calls of active or inactive are those of the source. The calls are words filed in the database; no cut-off is given here.

Experiments:
[1] = molecular target: T1, Alpha-2C adrenergic receptor (Homo sapiens) (UniProt P18825); assay: Agonist activity at human recombinant alpha2C adrenoceptor expressed in CHO cells assessed as intracellular cAMP release at 1 uM by HTRF assay; format: functional, cell-based
T1 sequence (whole entry): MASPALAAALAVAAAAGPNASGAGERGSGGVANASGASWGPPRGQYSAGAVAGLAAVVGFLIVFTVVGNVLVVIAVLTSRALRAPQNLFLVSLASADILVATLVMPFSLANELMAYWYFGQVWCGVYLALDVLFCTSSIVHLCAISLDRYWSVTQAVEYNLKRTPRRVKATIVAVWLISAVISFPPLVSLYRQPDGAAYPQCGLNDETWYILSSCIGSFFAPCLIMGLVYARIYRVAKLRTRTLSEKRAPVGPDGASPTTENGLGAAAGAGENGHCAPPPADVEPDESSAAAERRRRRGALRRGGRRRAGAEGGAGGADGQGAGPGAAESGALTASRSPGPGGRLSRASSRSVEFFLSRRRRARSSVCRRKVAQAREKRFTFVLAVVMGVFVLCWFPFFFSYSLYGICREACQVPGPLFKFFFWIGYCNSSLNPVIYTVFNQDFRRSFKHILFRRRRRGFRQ
Procedure, shortened: (§1)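 Functional assays run by a contract lab on CHO or HEK-293 cells stably expressing the human receptor. Read-out was intracellular cAMP, IP1 or Ca2+ release. A single test concentration of 1.0E-06 was used, in duplicate. Data are mean % of the control response.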

[2] = molecular target: D(2) dopamine receptor (Homo sapiens) (UniProt P14416); assay: Agonist activity at human recombinant D2 receptor expressed in HEK293 cells at 1 uM; format: cell-based; procedure, shortened: as §1
Sequence of D(2) dopamine receptor (Homo sapiens) (P14416 whole entry): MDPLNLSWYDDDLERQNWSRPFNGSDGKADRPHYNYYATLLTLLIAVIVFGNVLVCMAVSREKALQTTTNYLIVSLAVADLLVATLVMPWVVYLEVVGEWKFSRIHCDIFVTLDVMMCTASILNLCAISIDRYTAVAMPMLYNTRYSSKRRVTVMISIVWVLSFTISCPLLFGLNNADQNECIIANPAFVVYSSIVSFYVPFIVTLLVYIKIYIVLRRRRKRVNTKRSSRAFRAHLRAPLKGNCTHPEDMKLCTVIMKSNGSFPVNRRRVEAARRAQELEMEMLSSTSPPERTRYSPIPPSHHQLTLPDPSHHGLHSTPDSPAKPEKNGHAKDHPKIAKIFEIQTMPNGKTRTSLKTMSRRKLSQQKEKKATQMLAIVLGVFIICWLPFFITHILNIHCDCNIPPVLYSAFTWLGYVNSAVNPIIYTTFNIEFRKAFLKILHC

[3] = molecular target: D(3) dopamine receptor (Homo sapiens) (UniProt P35462); assay: Agonist activity at human recombinant D3 receptor expressed in CHO cells assessed as intracellular cAMP release at 1 uM by HTRF method; format: functional, cell-based; procedure, shortened: as §1
Sequence of D(3) dopamine receptor (Homo sapiens) (P35462 whole entry): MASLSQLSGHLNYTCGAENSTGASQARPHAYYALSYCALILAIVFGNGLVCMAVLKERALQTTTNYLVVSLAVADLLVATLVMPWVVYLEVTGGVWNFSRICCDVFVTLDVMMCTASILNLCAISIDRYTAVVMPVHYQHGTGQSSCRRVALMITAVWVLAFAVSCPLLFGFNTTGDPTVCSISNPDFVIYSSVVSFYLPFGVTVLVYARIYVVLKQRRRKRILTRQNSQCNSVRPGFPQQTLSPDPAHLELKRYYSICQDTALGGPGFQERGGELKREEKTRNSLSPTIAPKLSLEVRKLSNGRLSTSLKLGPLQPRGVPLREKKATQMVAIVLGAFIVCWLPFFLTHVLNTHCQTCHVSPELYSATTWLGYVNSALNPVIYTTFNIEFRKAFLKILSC

[4] = molecular target: D(3) dopamine receptor (Homo sapiens) (UniProt P35462); assay: Antagonist activity at human recombinant D3 receptor expressed in CHO cells assessed as inhibition of dopamine-induced intracellular cAMP release at 1 uM by HTRF method; format: functional, cell-based; procedure, shortened: as §1
[5] = molecular target: T2, D(4) dopamine receptor (Homo sapiens) (UniProt P21917); assay: Agonist activity at human recombinant D4 receptor expressed in CHO cells assessed as intracellular cAMP release at 1 uM by HTRF method; format: functional, cell-based; procedure, shortened: as §1
T2 sequence (whole entry): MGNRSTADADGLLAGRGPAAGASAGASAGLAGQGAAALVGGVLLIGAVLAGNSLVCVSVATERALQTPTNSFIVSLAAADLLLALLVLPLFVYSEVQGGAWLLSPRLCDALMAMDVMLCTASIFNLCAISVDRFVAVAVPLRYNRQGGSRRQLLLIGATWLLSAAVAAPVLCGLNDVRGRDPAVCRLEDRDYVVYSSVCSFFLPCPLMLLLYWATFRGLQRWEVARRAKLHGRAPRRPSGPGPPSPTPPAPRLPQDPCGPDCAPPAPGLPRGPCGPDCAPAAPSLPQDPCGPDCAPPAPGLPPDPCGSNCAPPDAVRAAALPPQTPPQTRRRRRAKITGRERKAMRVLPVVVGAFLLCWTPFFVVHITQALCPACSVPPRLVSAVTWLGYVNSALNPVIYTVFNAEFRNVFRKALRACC

[6] = molecular target: 5-hydroxytryptamine receptor 2A (Homo sapiens) (UniProt P28223); assay: Antagonist activity at human recombinant 5HT2A receptor expressed in HEK293 cells assessed as inhibition of serotonin-induced intracellular IP1 release at 1 uM by HTRF assay; format: functional, cell-based; procedure, shortened: as §1
Sequence of 5-hydroxytryptamine receptor 2A (Homo sapiens) (P28223 whole entry): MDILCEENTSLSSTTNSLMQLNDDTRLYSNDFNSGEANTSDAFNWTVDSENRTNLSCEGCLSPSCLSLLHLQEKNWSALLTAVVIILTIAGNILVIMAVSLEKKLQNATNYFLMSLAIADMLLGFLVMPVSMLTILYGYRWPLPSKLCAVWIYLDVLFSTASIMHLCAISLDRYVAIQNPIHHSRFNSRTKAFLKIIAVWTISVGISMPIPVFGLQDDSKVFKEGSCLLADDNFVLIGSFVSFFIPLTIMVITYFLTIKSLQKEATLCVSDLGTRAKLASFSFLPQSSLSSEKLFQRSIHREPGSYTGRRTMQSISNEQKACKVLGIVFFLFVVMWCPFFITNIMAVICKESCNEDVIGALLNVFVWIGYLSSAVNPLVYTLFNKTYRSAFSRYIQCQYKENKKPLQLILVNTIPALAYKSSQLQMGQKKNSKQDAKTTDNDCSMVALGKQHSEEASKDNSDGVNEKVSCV

[7] = molecular target: T1, Alpha-2C adrenergic receptor (Homo sapiens); assay: Antagonist activity at human recombinant alpha2C adrenoceptor expressed in CHO cells assessed as inhibition of epinephrine-induced intracellular cAMP release at 1 uM by HTRF assay; format: functional, cell-based; procedure, shortened: as §1
Mus musculus [8] = assay: In vivo partial agonist activity at 5HT1A receptor in CD-1 mouse assessed as change in body temperature at 5 mg/kg, ip measured after 30 mins (reference value: -0.1 degC); format: functional, organism-based
Procedure, shortened: (§2)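 Male CD-1 mice, 7-9 per dose, compound suspended in 1% aqueous Tween 80 and given i.p. at 10 ml/kg. Rectal temperature was taken by thermometer 30, 60, 90 and 120 min after dosing. Change (Δt) is expressed against basal temperature measured at the start. Mean ± SEM, one-way ANOVA with Bonferroni test.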

Mus musculus [9] = assay: In vivo partial agonist activity at 5HT1A receptor in CD-1 mouse assessed as change in body temperature at 10 mg/kg, ip measured after 30 mins (reference value: -0.1 degC); format: functional, organism-based
Procedure, shortened: (§3)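 Male CD-1 mice, 7-9 per dose, dosed i.p. Rectal temperature was recorded at 30, 60, 90 and 120 min. Results are the change from basal temperature taken at the start of the experiment.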

Mus musculus [10] = assay: In vivo agonist activity at 5HT2A receptor in Swiss albino mouse assessed as induction of head twitch response at 5 to 40 mg/kg, ip; format: functional, organism-based
Mus musculus [11] = assay: In vivo partial agonist activity at 5HT1A receptor in CD-1 mouse assessed as change in body temperature at 10 mg/kg, ip measured after 120 mins (reference value: -0.1 degC); format: functional, organism-based; procedure, shortened: as §3
Mus musculus [12] = assay: Antianxiety-like activity in Swiss albino mouse assessed as number of punished crossings at 0.312 to 5 mg/kg, ip by four-plate test; format: functional, organism-based
Procedure, shortened: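 Four-plate test in male Swiss albino mice, 8-10 per dose, dosed i.p. in Tween 80 vehicle. After 15-s habituation, a 0.8 mA, 0.5 s foot shock was given at each plate crossing, with a 3 s shock-free interval. Punished crossings were counted over a 1-min session.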

Mus musculus [13] = assay: In vivo agonist activity at D2 receptor in ip dosed Swiss albino mouse assessed as induction of climbing behaviour; format: functional, organism-based
Rattus norvegicus = assay: Induction of lower lip retraction in Wistar rat at 5 to 40 mg/kg, ip; format: functional, organism-based
Mus musculus [14] = species on record: Mus musculus; assay: Ratio of MED for catalepsy in CD-1 mouse to ED50 for antipsychotic activity in CD-1 mouse
Mus musculus [15] = assay: In vivo partial agonist activity at 5HT1A receptor in CD-1 mouse assessed as change in body temperature at 5 mg/kg, ip measured after 90 mins (reference value: -0.1 degC); format: functional, organism-based; procedure, shortened: as §2
Mus musculus [16] = assay: Anti-depressant like activity in Swiss albino mouse assessed as shortening of immobility time at 2.5 mg/kg, ip by forced swim test; format: functional
Procedure, shortened: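 Forced swim test in male Swiss albino mice, 7-9 per dose. Compound was given i.p. in 1% Tween 80 at 10 ml/kg, 60 min pretest. Mice swam for 6 min in a cylinder with 6 cm of water at 23-25 °C. Immobility was scored over the last 4 min. Analysis was one-way ANOVA with Bonferroni.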

Mus musculus [17] = assay: In vivo antagonist activity at 5HT2A receptor in ip dosed Swiss albino mouse assessed as inhibition of (+/-)-DOI-induced head twitch response; format: functional
Procedure, shortened: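 Male Swiss albino mice, 5-6 per dose, habituated 20 min in glass cages. Compound was given i.p. 60 min pretest. Head twitches were induced by (±)DOI 2.5 mg/kg and counted for 20 min. ID50 is the dose inhibiting twitches by 50%.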

SMILES | Activity [1] | Activity [2] | Activity [3] | inhibition [4] | Activity [5] | inhibition [6] | inhibition [7] | deltaT (Mus musculus [8]) | deltaT (Mus musculus [9]) | Activity (Mus musculus [10]) | deltaT (Mus musculus [11]) | Activity (Mus musculus [12]) | Activity (Mus musculus [13]) | Activity (Rattus norvegicus) | Ratio (Mus musculus [14]) | deltaT (Mus musculus [15]) | inhibition in vivo at 2.5 mg/kg (Mus musculus [16]) | ED50 (Mus musculus [17])
COc1ccccc1N1CCN(CCCCN2C(=O)NC3(CCc4ccccc43)C2=O)CC1 (stereo not given) | 15% | 20% | 20% | 66% | 27% | 18% | 69% | – | – | – | – | – | – | – | – | – | – | –
COc1ccccc1N1CCN(CCCCN2C(=O)NC3(CCCc4ccccc43)C2=O)CC1 (stereo not given) | 20% | 24% | 18% | 53% | 15% | 27% | 79% | -0.8 °C | -1.9 °C | inactive | -1.2 °C | inactive | inactive | inactive | 50 | -0.7 °C | 37% | 19.6 mg/kg
